The values below come from ChEMBL document CHEMBL1821687, “Discovery, synthesis, and biological evaluation of novel SMN protein modulators” (J Med Chem, 2011).

The target of assay [1] is Survival motor neuron protein (Homo sapiens) (UniProt Q16637). As to the kind of experiment: Activation of SMN expressed in HEK293 cells assessed as rate of induction by SMN2-promotor driven luciferase reporter gene assay relative to basal level. It is filed as cell-based. Also on record: concentration or dose not given beside the values. The method in brief:
(§1)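 HEK-293 cells stably carrying the SMN2 reporter construct, kept in DMEM with 10% FCS, glutamax, pyruvate, pen/strep and 200 µg/mL hygromycin, and assayed without hygromycin. 2,000 cells/well were plated and adhered overnight at 37 °C, 5% CO2. Compounds were added as a 7-point titration, 50 µM to 25 nM final, in 0.46% DMSO, for 30–36 h. OneGlo luminescence was normalized to 4.5 mM sodium butyrate (100%) and DMSO (0%).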

Assay [2] has the same target. The experiment in a line: Activation of SMN expressed in HEK293 cells assessed as concentration required to reach 50% of maximum luciferase signal by SMN2-promotor driven luciferase reporter gene assay. It is filed as cell-based. A digest of the protocol:
as §1

Sequence of Survival motor neuron protein (Homo sapiens) (Q16637 whole entry): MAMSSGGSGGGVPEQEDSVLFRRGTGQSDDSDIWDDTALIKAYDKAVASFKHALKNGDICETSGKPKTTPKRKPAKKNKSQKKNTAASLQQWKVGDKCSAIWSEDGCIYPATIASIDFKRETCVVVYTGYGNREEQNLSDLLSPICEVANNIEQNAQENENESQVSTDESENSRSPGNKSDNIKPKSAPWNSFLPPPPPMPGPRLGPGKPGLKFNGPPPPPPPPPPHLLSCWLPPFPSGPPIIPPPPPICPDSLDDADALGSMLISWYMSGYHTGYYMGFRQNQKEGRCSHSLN

With `NC(=O)C1CCN(c2nc(-c3ccc4c(c3)OCC4)cs2)CC1`, the Activity in assay [1] was found to be 401%; in assay [2] it was 12.2 µM.
Regarding `CN(C)c1cccc(-c2cnc(N3CCC(C(N)=O)CC3)nc2)c1`, the Activity in assay [1] was 236%; in assay [2], 0.613 µM.
`NC(=O)C1CCN(c2nc(-c3ccccc3F)cs2)CC1`: the figures for the Activity in assay [1] and in assay [2] were 274% and 2.44 µM, respectively.
For `NC(=O)C1CCN(c2ncc(-c3cccc(N4CCCC4)c3)s2)CC1` the same measures were 685% and 0.387 µM.
For `NC(=O)C1CCN(c2ncc(-c3ccc(Br)cc3)s2)CC1` the same measures were 599% and 0.224 µM.
For `COc1cccc(-c2csc(N3CCC(C(N)=O)CC3)n2)c1`, the Activity in assay [1] worked out at 357%; in assay [2], 1.94 µM.
As to `NC(=O)C1CCN(c2nc(-c3ccc4c(c3)OCCO4)cs2)CC1`, the Activity in assay [1] was found to be 459%; in assay [2] it was 0.77 µM.
On to `CN(C)c1cccc(-c2ccnc(N3CCC(C(N)=O)CC3)n2)c1`, for which the Activity in assay [1] was 446%; in assay [2], 0.772 µM.
Take `CCOc1ccc(-c2csc(N3CCC(C(N)=O)CC3)n2)cc1`: the Activity in assay [1] stood at 212%; in assay [2], 3.87 µM.
Regarding `N#Cc1ccc(-c2csc(N3CCC(C(N)=O)CC3)n2)cc1`, the Activity in assay [1] was determined as 49%; in assay [2] it was 9.72 µM.
The corresponding values for `CN(C)c1cccc(-c2csc(N3CCC(C(N)=O)CC3)n2)c1` are 504% and 0.97 µM.
The corresponding values for `NC(=O)C1CCN(c2ncc(-c3ccc4c(c3)OC(F)(F)O4)s2)CC1` are 598% and 0.194 µM.
Take `CC(=O)NC1CCN(c2nc(-c3ccc(Br)cc3)cs2)CC1`: the Activity in assay [1] was -57%; in assay [2], 15.4 µM.
On to `NC(=O)C1CCN(c2nc(-c3cccc4sc5ccccc5c34)cs2)CC1`, for which the Activity in assay [1] turned out to be 369%; in assay [2] it was 30.7 µM.
For the compound `COc1cc(-c2csc(N3CCC(C(N)=O)CC3)n2)cc(OC)c1OC`, the Activity in assay [1] is 73%; in assay [2] it was 19.4 µM.
The corresponding values for `NC(=O)C1CCN(c2nc(-c3ccccc3Cl)cs2)CC1` are 57% and 7.72 µM.
Turning to `CN(C)c1cccc(-c2cnc(N3CCC(C(N)=O)CC3)s2)c1`, the Activity turned out to be 550% in assay [1] and 0.039 µM in assay [2].
Consider `Cc1ccc(-c2csc(N3CCC(C(N)=O)CC3)n2)cc1`, for which the Activity turned out to be 439% in assay [1] and 1.22 µM in assay [2].
For `COc1ccc(-c2csc(N3CCC(C(N)=O)CC3)n2)cc1OC`, the figures for the Activity in assay [1] and in assay [2] were 59% and 12.2 µM, respectively.
For `NC1CCN(c2nc(-c3ccc(Br)cc3)cs2)CC1` the same measures were 182% and 2.44 µM.
Consider `CCOC(=O)C1CCN(c2ncc(-c3ccc4c(c3)OCCCO4)s2)CC1`, for which the Activity in assay [1] stood at 320%; in assay [2] it was 0.031 µM.
Turning to `NC(=O)C1CCN(c2ncnc(-c3ccc4c(c3)OCCCO4)n2)CC1`, the results for the Activity in assay [1] and in assay [2] were 186% and 2.44 µM, respectively.
Turning to `O=C(NCCc1ccccc1)C1CCN(c2nc(-c3ccc(Br)cc3)cs2)CC1`, the Activity was 32% in assay [1] and 6.13 µM in assay [2].
For `NC(=O)N1CCN(c2nc(-c3ccc(Br)cc3)cs2)CC1` the same measures were 89% and 12.2 µM.
Consider `NC(=O)C1CCN(c2nc(-c3cccs3)cs2)CC1`, for which the values for the Activity in assay [1] and in assay [2] were 51% and 7.72 µM, respectively.
Take `CN(C)c1ccc(-c2csc(N3CCC(C(N)=O)CC3)n2)cc1`: the Activity in assay [1] is 64%; in assay [2], 30.7 µM.
`Cc1cccc(-c2csc(N3CCC(C(N)=O)CC3)n2)c1`: the Activity in assay [1] was 187%; in assay [2] it was 30.7 µM.
As to `CN(C)C(=O)C1CCN(c2nc(-c3ccc(Br)cc3)cs2)CC1`, the values for the Activity in assay [1] and in assay [2] were 43% and 30.8 µM, respectively.
With `NC(=O)C1CCN(c2nc(-c3ccc(Oc4ccccc4)cc3)cs2)CC1`, the Activity was 240% in assay [1] and 4.87 µM in assay [2].
Regarding `NC(=O)C1CCN(c2nc(-c3cccc([N+](=O)[O-])c3)cs2)CC1`, the figures for the Activity in assay [1] and in assay [2] were 20% and 3.87 µM, respectively.
For `NC(=O)C1CCN(c2ncc(-c3cccc(N4CCOCC4)c3)s2)CC1` the same measures were 275% and 2.44 µM.
For `CN(C)c1cccc(-c2nccc(N3CCC(C(N)=O)CC3)n2)c1`, the Activity in assay [1] was 306%; in assay [2], 12.2 µM.
With `NC(=O)C1CCN(c2nccc(-c3ccc4c(c3)OCCO4)n2)CC1`, the Activity amounted to 364% in assay [1] and 1.22 µM in assay [2].
The corresponding values for `COc1ccc(-c2cnc(N3CCC(C(N)=O)CC3)s2)cc1OC` are 209% and 9.72 µM.
On to `N#CC1CCN(c2nc(-c3ccc(Br)cc3)cs2)CC1`, for which the Activity in assay [1] is 78%; in assay [2] it was 30.7 µM.
For `CN(C)c1cccc(-c2nnc(N3CCC(C(N)=O)CC3)s2)c1` the same measures were 448% and 0.387 µM.
On to `NC(=O)C1CCN(c2nc(-c3cccc(Cl)c3)cs2)CC1`, for which the Activity in assay [1] was determined as 53%; in assay [2], 12.2 µM.
For `NC(=O)C1CCN(c2nc(-c3ccc4c(c3)OCO4)cs2)CC1`, the values for the Activity in assay [1] and in assay [2] were 359% and 2.44 µM, respectively.
Take `NC(=O)C1CCN(c2nc(-c3ccc(C(F)(F)F)cc3)cs2)CC1`: the Activity was 386% in assay [1] and 2.44 µM in assay [2].
For the compound `NC(=O)C1CCN(c2nc(-c3cccc(F)c3)cs2)CC1`, the figures for the Activity in assay [1] and in assay [2] were 64% and 9.72 µM, respectively.
As to `NC(=O)C1CCN(c2ncc(-c3ccc(Cl)cc3)s2)CC1`, the Activity in assay [1] worked out at 498%; in assay [2], 0.154 µM.
As to `NC(=O)C1CCN(c2nc(-c3ccc(-c4ccccc4)cc3)cs2)CC1`, the Activity worked out at 58% in assay [1] and 24.4 µM in assay [2].
On to `NC(=O)C1CCN(c2nc(-c3ccc(OC(F)(F)F)cc3)cs2)CC1`, for which the figures for the Activity in assay [1] and in assay [2] were 297% and 3.07 µM, respectively.
Take `Brc1ccc(-c2csc(N3CCCCC3)n2)cc1`: the Activity in assay [1] was found to be 272%; in assay [2], 19.4 µM.
For `NC(=O)C1CCN(c2nc(-c3ccc4ccccc4c3)cs2)CC1` the same measures were 162% and 7.72 µM.
In the case of `NC(=O)C1CCN(c2nc(-c3ccc4occc(=O)c4c3)cs2)CC1`, the Activity in assay [1] is 589%; in assay [2], 15.4 µM.
For the compound `NC(=O)C1CCN(c2nc(-c3ccc(Cl)cc3)cs2)CC1`, the values for the Activity in assay [1] and in assay [2] were 381% and 2.44 µM, respectively.
For the compound `O=C(Nc1ccccc1)C1CCN(c2nc(-c3ccc(Br)cc3)cs2)CC1`, the Activity was determined as 262% in assay [1] and 2.44 µM in assay [2].
For `CN(C)c1cccc(-c2ncnc(N3CCC(C(N)=O)CC3)n2)c1` the same measures were 200% and 1.22 µM.
For `NC(=O)C1CCN(c2nc(-c3cccc(Br)c3)cs2)CC1`, the Activity turned out to be 57% in assay [1] and 30.8 µM in assay [2].
With `NC(=O)C1CCN(c2ncc(-c3cccc(N4CCCCC4)c3)s2)CC1`, the Activity was 565% in assay [1] and 1.54 µM in assay [2].
For `Cc1ccc(-c2ccnc(N3CCC(C(N)=O)CC3)n2)cc1` the same measures were 444% and 0.387 µM.
For the compound `NC(=O)C1CCN(c2ncc(-c3ccc4c(c3)OCO4)s2)CC1`, the figures for the Activity in assay [1] and in assay [2] were 590% and 0.049 µM, respectively.
`CC(C)(C)c1ccc(-c2csc(N3CCC(C(N)=O)CC3)n2)cc1`: the values for the Activity in assay [1] and in assay [2] were 243% and 3.87 µM, respectively.
As to `NC(=O)C1CCN(c2ncc(-c3ccc4c(c3)OCCO4)s2)CC1`, the Activity worked out at 424% in assay [1] and 0.097 µM in assay [2].
The corresponding values for `NC(=O)C1CCN(c2nc(-c3ccc4c(c3)OCCCO4)cs2)CC1` are 443% and 0.49 µM.
For `CN(C)c1cccc(-c2ncc(F)c(N3CCC(C(N)=O)CC3)n2)c1` the same measures were 141% and 3.07 µM.
In the case of `NC(=O)C1CCN(c2ncc(-c3cccc(F)c3)s2)CC1`, the Activity turned out to be 601% in assay [1] and 2.44 µM in assay [2].
For the compound `NC(=O)C1CCN(c2nccc(-c3ccc(Br)cc3)n2)CC1`, the figures for the Activity in assay [1] and in assay [2] were 387% and 0.387 µM, respectively.
Consider `CN(C)C(=O)c1ccc(-c2csc(N3CCC(C(N)=O)CC3)n2)cc1`, for which the Activity in assay [1] was found to be 51%; in assay [2] it was 12.2 µM.
As to `CC(=O)C1CCN(c2ncc(-c3cccc(N(C)C)c3)s2)CC1`, the Activity in assay [1] amounted to 224%; in assay [2], 3.07 µM.
In the case of `CC(=O)N1CCN(c2nc(-c3ccc(Br)cc3)cs2)CC1`, the Activity in assay [1] is 234%; in assay [2], 3.07 µM.
